# Experimental data as given in ChEMBL document CHEMBL4024708, “Recent synthetic and medicinal perspectives of dihydropyrimidinones: A review” (Eur J Med Chem, 2017).
# pKi: −log10 of the molar value.
# Columns and labels:
# Escherichia coli = test: Antibacterial activity against Escherichia coli MTCC 443 by spectrophotometric method; assay type: functional
# Outline: (§1)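 Serial broth dilution, 200 to 15.625 μg/mL, in nutrient broth, sonicated 10 min. Inoculum gave a starting density of 10^3–10^4 CFU/mL. Flasks were shaken at 200 rpm and 37 °C, and growth followed by the rise in absorbance at 600 nm. MIC is the lowest concentration inhibiting the organism. Controls: compound without inoculum, and inoculum without compound.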
# Klebsiella pneumoniae = test: Antibacterial activity against Klebsiella pneumoniae MTCC 7028 by spectrophotometric method; assay type: functional; outline: as §1
# Pseudomonas aeruginosa = test: Antibacterial activity against Pseudomonas aeruginosa MTCC 2581 by spectrophotometric method; assay type: functional; outline: as §1
# [1] = Antioxidant activity assessed as DPPH free radical scavenging activity at 12.5 ppm after 30 mins in dark by spectrophotometric method relative to control; assay type: functional
# Outline: (§2)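 DPPH (1,1-diphenyl-2-picrylhydrazyl) radical scavenging assay. The change in absorbance was read at 517 nm on a spectrophotometer. Activity is given as percent inhibition of the DPPH radical, calculated as (absorbance of control − absorbance of sample)/absorbance of control × 100.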
# Staphylococcus aureus = test: Antibacterial activity against Staphylococcus aureus MTCC 3160 by spectrophotometric method; assay type: functional; outline: as §1
# Mus musculus [2] = test: Anticonvulsant activity in ip dosed maximal electroshock induced seizure mouse model assessed as suppression of hind limb tonic extension measured at 4 hrs post dose; assay type: functional; settings: read-out: MED
# Outline: (§3)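 Albino mice given the compound ip, suspended in 0.5% methyl cellulose–water, at 30, 100 and 300 mg/kg. Maximal electroshock by corneal electrodes: 50 mA, 60 Hz, 0.2 s. Abolition of hind limb tonic extension scored as protection. Value is the minimum dose active in half or more of the mice.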
# Mus musculus [3] = test: Anticonvulsant activity in ip dosed maximal electroshock induced seizure mouse model assessed as suppression of hind limb tonic extension measured at 0.5 hrs post dose; assay type: functional; settings: read-out: MED; outline: as §3
# [4] = molecular target: T1, Alpha-1A adrenergic receptor (Homo sapiens, UniProt P35348); test: Displacement of [125I]L-762,459 from recombinant human alpha1a adrenergic receptor expressed in mammalian cells measured after 1 hr; assay type: cell-based
# T1 sequence (P35348 whole entry): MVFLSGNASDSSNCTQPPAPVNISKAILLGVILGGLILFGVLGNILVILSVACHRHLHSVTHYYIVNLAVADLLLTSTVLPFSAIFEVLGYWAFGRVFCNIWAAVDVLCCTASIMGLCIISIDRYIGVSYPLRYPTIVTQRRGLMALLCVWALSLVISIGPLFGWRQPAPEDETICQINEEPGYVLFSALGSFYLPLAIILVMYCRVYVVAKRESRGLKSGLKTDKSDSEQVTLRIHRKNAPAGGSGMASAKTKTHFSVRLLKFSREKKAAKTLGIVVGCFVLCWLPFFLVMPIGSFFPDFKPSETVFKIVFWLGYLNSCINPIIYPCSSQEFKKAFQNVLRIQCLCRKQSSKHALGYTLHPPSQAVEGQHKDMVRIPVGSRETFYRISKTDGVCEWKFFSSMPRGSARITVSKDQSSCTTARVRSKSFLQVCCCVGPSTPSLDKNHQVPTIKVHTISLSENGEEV
# CCRF-CEM = test: cells; settings: Homo sapiens, 48 h
# SR = test: Growth inhibition of human SR cells after 48 hrs by SRB assay; assay type: functional
# [5] = Antioxidant activity assessed as DPPH free radical scavenging activity at 100 ppm after 30 mins in dark by spectrophotometric method relative to control; assay type: functional; outline: as §2
# [6] = Antioxidant activity assessed as cupric ion reducing activity by measuring increase in absorbance at 100 ppm by CUPRAC assay; assay type: functional
# Outline: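 CUPRAC assay. Sample solution was mixed with distilled water, at a pH close to 7. Reduction of Cu(II) to Cu(I) was followed as the increase in absorbance at 450 nm of the reaction mixture.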
# Rattus norvegicus = test: Anti-inflammatory activity in rat assessed as inhibition of carrageenan-induced hind paw edema at 10 mg/kg, po pretreated for 1 hr followed by carrageenan challenge measured after 3 hrs by plethysmometer relative to control; assay type: functional
# Outline: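 Albino rats; carrageenan-induced paw edema test after Winter et al., with diclofenac sodium as reference standard. Percentage reduction in inflammation recorded 3 h after carrageenan, relative to carrageenan-only animals.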
# [7] = Half-life in Beagle dog at 0.5 mg/kg, iv by LC-MS analysis; assay type: ADME, organism-based, Canis lupus familiaris; settings: in vivo
# [8] = Antioxidant activity assessed as cupric ion reducing activity by measuring increase in absorbance at 12.5 ppm by CUPRAC assay; assay type: functional
# Outline: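 CUPRAC: reduction of Cu(II) to Cu(I) followed by the increase in absorbance at 450 nm. Sample and distilled water were made up to 4 mL total, near pH 7. Compounds were tested at 12.5–100 ppm, with gallic acid and quercetin as standards.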
structure (smiles),measurement,setting,value
CCC(=O)C1=C(C)NC(=O)NC1c1cc(Cl)cc(Cl)c1 (configuration not stated),MIC,Escherichia coli,15.6 to 31.2 µg/mL
same,MIC,Klebsiella pneumoniae,31.2 to 62.5 µg/mL
same,MIC,Pseudomonas aeruginosa,15.6 to 31.2 µg/mL
same,Activity,[1],17.3%
CCC(=O)C1=C(C)NC(=O)NC1c1ccc([N+](=O)[O-])cc1 (configuration not stated),MIC,Staphylococcus aureus,62.5 to 125 µg/mL
same,MIC,Pseudomonas aeruginosa,15.6 to 31.2 µg/mL
SC1=NC(n2nc(-c3ccccc3)nc2-c2ccccc2)=CC(c2ccccc2Cl)N1 (configuration not stated),minimal effective dose,Mus musculus [2],300 mg/kg
same,minimal effective dose,Mus musculus [3],30 mg/kg
CCC(=O)C1=C(C)NC(=O)NC1c1cccc(Cl)c1 (configuration not stated),MIC,Escherichia coli,15.6 to 31.2 µg/mL
same,MIC,Klebsiella pneumoniae,31.2 to 62.5 µg/mL
same,MIC,Pseudomonas aeruginosa; read-out: MIC,62.5 µg/mL
COc1ccc(C2C=C(n3cc(-c4ccccc4)nc3-c3ccccc3)N=C(S)N2)cc1 (configuration not stated),minimal effective dose,Mus musculus [2],300 mg/kg
same,minimal effective dose,Mus musculus [3],100 mg/kg
COCC1=C(C(=O)NCCCN2CCC(C#N)(c3ccc(C#N)cc3)CC2)[C@@H](c2ccc(F)c(F)c2)NC(=O)N1,pKi,[4],9.80
O=C1NC(=O)C(c2ccccc2)(c2ccccc2)N1 [PHENYTOIN],minimal effective dose,Mus musculus [2],30 mg/kg
same,minimal effective dose,Mus musculus [3],30 mg/kg
CC(=O)C1=C(C)NC(=O)NC1c1ccc(Cl)cc1 (configuration not stated),MIC,Klebsiella pneumoniae,31.2 to 62.5 µg/mL
same,MIC,Pseudomonas aeruginosa; read-out: MIC,250 µg/mL
SC1=NC(n2nc(-c3ccccc3)nc2-c2ccccc2)=CC(c2ccc(Cl)cc2)N1 (configuration not stated),minimal effective dose,Mus musculus [2],300 mg/kg
same,minimal effective dose,Mus musculus [3],30 mg/kg
O=c1/c(=C/c2ccc([N+](=O)[O-])o2)sc2n1C(c1ccc3c(c1)OCO3)C=C(c1cc(F)c(Cl)cc1Cl)N=2 (configuration not stated),GI50,CCRF-CEM,3240 nM
same,GI50,SR,3340 nM
O=c1c(O)c(-c2ccc(O)c(O)c2)oc2cc(O)cc(O)c12,Activity,[5],82.3%
same,absorbance,[6],1.2
same,Activity,[1],55.3%
CC1=C(C(=O)NCCCN2CCC(c3ccc(F)cc3)CC2)[C@@H](c2ccc(F)c(F)c2)N(C)C(=O)N1C,pKi,[4],9.85
NC(=O)N1c2ccccc2C=Cc2ccccc21 [CARBAMAZEPINE],minimal effective dose,Mus musculus [2],100 mg/kg
COc1ccc(C2C=C(n3nc(-c4ccccc4)nc3-c3ccccc3)N=C(S)N2)c(OC)c1 (configuration not stated),minimal effective dose,Mus musculus [2],300 mg/kg
same,minimal effective dose,Mus musculus [3],30 mg/kg
CN(C)c1ccc(C2C=C(n3cc(-c4ccccc4)nc3-c3ccccc3)N=C(S)N2)cc1 (configuration not stated),minimal effective dose,Mus musculus [2],300 mg/kg
same,minimal effective dose,Mus musculus [3],100 mg/kg
COc1ccc(C2NC(=O)NC(C)=C2C(C)=O)cc1 (configuration not stated),MIC,Staphylococcus aureus,62.5 to 125 µg/mL
same,MIC,Klebsiella pneumoniae,31.2 to 62.5 µg/mL
same,MIC,Pseudomonas aeruginosa; read-out: MIC,250 µg/mL
Cc1ccc(C2=C(CC(=O)O)C(c3ccccc3)NC(S)=N2)cc1 (configuration not stated),inhibition in vivo at 10 mg/kg,Rattus norvegicus,28%
SC1=NC(n2nc(-c3ccccc3)nc2-c2ccccc2)=CC(c2ccc(-c3ccco3)cc2)N1 (configuration not stated),minimal effective dose,Mus musculus [2],300 mg/kg
same,minimal effective dose,Mus musculus [3],30 mg/kg
O=C(O)CC1=C(c2ccccc2)N=C(S)NC1c1ccc(Cl)cc1 (configuration not stated),inhibition in vivo at 10 mg/kg,Rattus norvegicus,30%
COCC1=C(C(=O)NCCCN2CCC(c3ccc(F)cc3)CC2)[C@@H](c2ccc(F)c(F)c2)NC(=O)N1,half-life,[7],7 to 8 h
CCC(=O)C1=C(C)NC(=O)NC1c1ccccc1 (configuration not stated),MIC,Staphylococcus aureus,62.5 to 125 µg/mL
same,MIC,Pseudomonas aeruginosa,15.6 to 31.2 µg/mL
O=C(O)c1cc(O)c(O)c(O)c1,Activity,[5],92.4%
same,absorbance,[6],1.4
same,Activity,[1],62.4%
O=C(O)CC1=C(c2ccccc2)N=C(S)NC1c1cccs1 (configuration not stated),inhibition in vivo at 10 mg/kg,Rattus norvegicus,21%
COc1ccc(C2NC(=S)NC(c3ccc(C)cc3)=C2CC(=O)O)cc1 (configuration not stated),inhibition in vivo at 10 mg/kg,Rattus norvegicus,33%
O=C(O)CC1=C(c2ccc(Cl)cc2)N=C(S)NC1c1ccc(Cl)cc1 (configuration not stated),inhibition in vivo at 10 mg/kg,Rattus norvegicus,25%
CCCCC1NC(=O)NC(C)=C1C(=O)CC (configuration not stated),MIC,Staphylococcus aureus,250 µg/mL
same,MIC,Pseudomonas aeruginosa; read-out: MIC,250 µg/mL
O=C(O)CC1=C(c2ccc(Cl)cc2)N=C(S)NC1c1ccccc1 (configuration not stated),inhibition in vivo at 10 mg/kg,Rattus norvegicus,20%
SC1=NC(n2nc(-c3ccccc3)nc2-c2ccccc2)=CC(c2ccc(-c3ccccc3)cc2)N1 (configuration not stated),minimal effective dose,Mus musculus [2],300 mg/kg
same,minimal effective dose,Mus musculus [3],100 mg/kg
CCC(=O)C1=C(C)NC(=O)NC1c1ccc(OC)cc1 (configuration not stated),MIC,Staphylococcus aureus,250 µg/mL
same,MIC,Klebsiella pneumoniae,31.2 to 62.5 µg/mL
same,absorbance,[8],0.05
same,MIC,Pseudomonas aeruginosa; read-out: MIC,250 µg/mL
Oc1ccc(C2C=C(n3nc(-c4ccccc4)nc3-c3ccccc3)N=C(S)N2)cc1 (configuration not stated),minimal effective dose,Mus musculus [2],300 mg/kg
same,minimal effective dose,Mus musculus [3],30 mg/kg
CCC(=O)C1=C(C)NC(=O)NC1c1cccc(OC)c1 (configuration not stated),MIC,Staphylococcus aureus,250 µg/mL
same,MIC,Pseudomonas aeruginosa; read-out: MIC,250 µg/mL
COCC1=C(C(=O)NCCCN2CCC(C#N)(c3ccc(F)cc3)CC2)[C@@H](c2ccc(F)cc2)NCN1,pKi,[4],9.77
Cc1ccc(C2=C(CC(=O)O)C(c3ccc(Cl)cc3)NC(S)=N2)cc1 (configuration not stated),inhibition in vivo at 10 mg/kg,Rattus norvegicus,22%
CC(=O)C1=C(C)NC(=O)NC1c1ccc([N+](=O)[O-])cc1 (configuration not stated),MIC,Klebsiella pneumoniae,31.2 to 62.5 µg/mL
O=C(O)CC1=C(c2ccc(Cl)cc2)NC(=S)NC1c1cccs1 (configuration not stated),inhibition in vivo at 10 mg/kg,Rattus norvegicus,16%
COc1ccc(C2NC(S)=NC(c3ccccc3)=C2CC(=O)O)cc1 (configuration not stated),inhibition in vivo at 10 mg/kg,Rattus norvegicus,32%
O=C(O)CC1=C(c2ccccc2)N=C(S)NC1c1ccccc1 (configuration not stated),inhibition in vivo at 10 mg/kg,Rattus norvegicus,17%
SC1=NC(n2nc(-c3ccccc3)nc2-c2ccccc2)=CC(c2ccc(Br)cc2)N1 (configuration not stated),minimal effective dose,Mus musculus [2],300 mg/kg
same,minimal effective dose,Mus musculus [3],100 mg/kg
CCC(=O)C1=C(C)NC(=O)NC1c1ccc(Cl)cc1 (configuration not stated),MIC,Escherichia coli,15.6 to 31.2 µg/mL
same,MIC,Staphylococcus aureus,62.5 to 125 µg/mL
same,MIC,Klebsiella pneumoniae,31.2 to 62.5 µg/mL
same,MIC,Pseudomonas aeruginosa,15.6 to 31.2 µg/mL
CC(=O)C1=C(C)NC(=O)NC1c1ccccc1 (configuration not stated),Activity,[5],64.4%
same,MIC,Escherichia coli,15.6 to 31.2 µg/mL
same,MIC,Staphylococcus aureus,62.5 to 125 µg/mL
same,absorbance,[6],0.87
same,MIC,Pseudomonas aeruginosa; read-out: MIC,250 µg/mL
O=[N+]([O-])c1cccc(C2C=C(n3cc(-c4ccccc4)nc3-c3ccccc3)N=C(S)N2)c1 (configuration not stated),minimal effective dose,Mus musculus [2],300 mg/kg
same,minimal effective dose,Mus musculus [3],30 mg/kg
Cc1ccc(C2=C(CC(=O)O)C(c3cccs3)NC(S)=N2)cc1 (configuration not stated),inhibition in vivo at 10 mg/kg,Rattus norvegicus,10%
CC1=C(C(=O)NCCCN2CCC(c3ccc(F)c(F)c3)CC2)[C@@H](c2ccc(F)c(F)c2)NC(=O)N1C,pKi,[4],9.41 to 9.74
COc1ccc(C2NC(S)=NC(c3ccc(Cl)cc3)=C2CC(=O)O)cc1 (configuration not stated),inhibition in vivo at 10 mg/kg,Rattus norvegicus,35%
